Columns and labels:
[1] = system: Mus musculus; assay: Ratio of tumor volume of test(T) animals compared to control(C) animals x 100 T/C(%)] at a dose of 3.125 mg/kg/day; type: functional
In short: (§1)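 M5076 reticulum cell sarcoma: 10⁶ cells implanted im into the left leg of female BDF₁ mice (groups of five) on day 0. Treatment was ip, daily on days 1–17, in 10–20% DMSO in arachis oil. T/C% is treated tumor volume over control tumor volume × 100.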

[2] = system: Mus musculus; assay: Mean of weight gain from day 0 to day 24 at a dose of 6.25 mg/kg/day; type: functional; set-up: unit not given here
In short: (§2)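 M5076 reticulum cell sarcoma: 10⁶ cells implanted im into the left leg of female BDF₁ mice (groups of five) on day 0. Drug in 10–20% DMSO in arachis oil was given ip daily on days 1–17. Weight change is the mean weight gain from day 0 to day 24.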

[3] = system: Mus musculus; assay: Tumor volume in 16 days after tumor implantation at a dose of 12.5 mg/kg/day of compound; type: functional
In short: (§3)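 10⁶ M5076 reticulum cell sarcoma cells were injected im into the left leg of female BDF₁ mice, five per group, on day 0. Compound in 10–20% DMSO/arachis oil was dosed ip daily on days 1–17. Tumor volumes (mm³) were recorded on days 12, 16, 20 and 24 after implantation, with NM marking a tumor that could not be measured.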

[4] = system: Mus musculus; assay: Mean of weight gain from day 0 to day 24 at a dose of 25 mg/kg/day of compound; type: functional; set-up: unit not given here; in short: as §2
[5] = system: Mus musculus; assay: Tumor volume in 20 days after tumor implantation at a dose of 3.125 mg/kg/day; type: functional; in short: as §3
[6] = system: Mus musculus; assay: Ratio of tumor volume of test(T) animals compared to control(C) animals x 100 T/C(%)] at a dose of 25 mg/kg/day; type: functional; in short: as §1
[7] = system: Mus musculus; assay: Tumor volume in 12 days after tumor implantation at a dose of 12.5 mg/kg/day of compound; type: functional; in short: as §3
[8] = system: Mus musculus; assay: Tumor volume in 12 days after tumor implantation at a dose of 3.125 mg/kg/day of compound; type: functional; in short: as §3
[9] = system: Mus musculus; assay: Mean of weight gain from day 0 to day 24 at a dose of 12.5 mg/kg/day of compound; type: functional; set-up: unit not given here; in short: as §2
[10] = system: Mus musculus; assay: Tumor volume in 24 days after tumor implantation at a dose of 3.125 mg/kg/day; type: functional; in short: as §3
[11] = system: Mus musculus; assay: Tumor volume in 12 days after tumor implantation at a dose of 6.25 mg/kg/day of compound; type: functional; in short: as §3
[12] = system: Mus musculus; assay: Ratio of tumor volume of test(T) animals compared to control(C) animals x 100 T/C(%)] at a dose of 12.50 mg/kg/day; type: functional; in short: as §1
[13] = system: Mus musculus; assay: Tumor volume in 24 days after tumor implantation at a dose of 50 mg/kg/day of compound; type: functional; in short: as §3
[14] = system: Mus musculus; assay: Ratio of tumor volume of test (T) animals compared to control (C) animals x 100 T/C(%)] at a dose of 50 mg/kg/day of compound; type: functional; in short: as §1
[15] = system: Mus musculus; assay: Tumor volume in 20 days after tumor implantation at a dose of 6.25 mg/kg/day of compound; type: functional; in short: as §3
[16] = system: Mus musculus; assay: Tumor volume in 16 days after tumor implantation at a dose of 6.25 mg/kg/day of compound; type: functional; in short: as §3
[17] = system: Mus musculus; assay: (§4) Mean of weight gain from day 0 to day 24 at a dose of 3.125 mg/kg/day of compound; type: functional; set-up: unit not given here; in short: as §2
[18] = system: Mus musculus; assay: Mean of weight gain from day 0 to day 24 in the mice at a dose of 50 mg/kg/day of compound; type: functional; in short: as §2
[19] = system: Mus musculus; assay: Tumor volume in 20 days after tumor implantation at a dose of 12.5 mg/kg/day of compound; type: functional; in short: as §3
[20] = system: Mus musculus; assay: Tumor volume in 24 days after tumor implantation at a dose of 12.5 mg/kg/day; type: functional; in short: as §3
[21] = system: Mus musculus; assay: Tumor volume in 16 days after tumor implantation at a dose of 3.125 mg/kg/day of compound; type: functional; in short: as §3
[22] = system: Mus musculus; assay: Ratio of tumor volume of test(T) animals compared to control(C) animals x 100 T/C(%)] at a dose of 6.25 mg/kg/day; type: functional; in short: as §1
[23] = system: Mus musculus; assay: Tumor volume in 24 days after tumor implantation at a dose of 6.25 mg/kg/day; type: functional; in short: as §3
[24] = system: Mus musculus; assay: Tumor volume in 24 days after tumor implantation at a dose of 25 mg/kg/day of compound; type: functional; in short: as §3
[25] = system: Mus musculus; assay: Tumor volume in 20 days after tumor implantation at a dose of 3.125 mg/kg/day of compound; type: functional; in short: as §3
[26] = system: Mus musculus; assay: Ratio of tumor volume of test(T) animals compared to control(C) animals x 100T/C(%)] at a dose of 3.125 mg/kg/day of compound; type: organism-based; details: in vivo; in short: as §1
[27] = system: Mus musculus; assay: Tumor volume in 24 days after tumor implantation at a dose of 3.125 mg/kg/day of compound; type: functional; in short: as §3
[28] = system: Mus musculus; assay: as §4; type: functional; in short: as §2
[29] = system: Mus musculus; assay: Tumor volume in 16 days after tumor implantation at a dose of 25 mg/kg/day of compound; type: functional; in short: as §3
[30] = system: Mus musculus; assay: Tumor volume in 20 days after tumor implantation at a dose of 25 mg/kg/day of compound; type: functional; in short: as §3
[31] = system: Mus musculus; assay: Mean of weight gain from day 0 to day 24 at a dose of 50 mg/kg/day of compound; type: functional; in short: as §2
[32] = system: Mus musculus; assay: Tumor volume in 24 days after tumor implantation at a dose of 3.125 mg/kg/day of compound; NM=tumor not measureable; type: functional, organism-based; in short: as §3
[33] = system: Mus musculus; assay: Mean of weight gain from day 0 to day 24 at a dose of 3.125 mg/kg/day of compound (maximum activity noticed); type: functional; in short: as §2
[34] = system: Mus musculus; assay: Tumor volume in 16 days after tumor implantation at a dose of 3.125 mg/kg/day of compound; NM=tumor not measureable; type: functional, organism-based; in short: as §3
[35] = system: Mus musculus; assay: Number of survivors versus treated on day 24 at a dose of 12.5 mg/kg/day of compound; none of them survived(0/5); type: functional
[36] = system: Mus musculus; assay: Tumor volume in 20 days after tumor implantation at a dose of 3.125 mg/kg/day of compound; NM=tumor not measureable; type: functional, organism-based; in short: as §3
[37] = system: Mus musculus; assay: Tumor volume in 12 days after tumor implantation at a dose of 3.125 mg/kg/day of compound; NM=tumor not measureable.; type: functional, organism-based; in short: as §3
[38] = system: Mus musculus; assay: Number of survivors versus treated on day 24 at a dose of 6.25 mg/kg/day of compound; none of them survived(0/5); type: functional
[39] = system: Mus musculus; assay: Ratio of tumor volume of test(T) animals compared to control(C) animals x 100 T/C(%)] at a dose of 3.125 mg/kg/day of compound; maximal activity for this system.; type: organism-based; details: in vivo; in short: as §1
[40] = system: Mus musculus; assay: Number of survivors treated on day 24 at a dose of 25 mg/kg/day of compound expressed as ratio of (test/control); none of them survived(0/5); type: functional

Row | Compound | Antitumor activity [1] [%] | Weight change [2] | Tumor volume [3] [mm**3] | Weight change [4] | Tumor volume [5] [mm**3] | Antitumor activity [6] [%] | Tumor volume [8] [mm**3] | Weight change [9] | Tumor volume [10] [mm**3] | Tumor volume [11] [mm**3] | Antitumor activity [12] [%] | Antitumor activity [14] [%] | Tumor volume [15] [mm**3] | Tumor volume [16] [mm**3] | Weight change [17] | Tumor volume [19] [mm**3] | Tumor volume [20] [mm**3] | Tumor volume [21] [mm**3] | Antitumor activity [22] [%] | Tumor volume [23] [mm**3] | also measured
1 | CCCCNc1ccc(-c2c(N)nc(N)nc2CC)cc1[N+](=O)[O-] | 78 | 5.4 | 283 | 3.7 | 1176 | 22 | 271 | 3.6 | 2143 | 212 | 41 | 15 | 913 | 438 | 8.2 | 496 | 1061 | 622 | 70 | 1920 | Tumor volume [7]: 180 mm**3; Tumor volume [13]: 368 mm**3; Weight change [18]: 2.7; Tumor volume [24]: 638 mm**3
2 | CN(Cc1cnc2nc(N)nc(N)c2n1)c1ccc(C(=O)N[C@@H](CCC(=O)O)C(=O)O)cc1 [METHOTREXATE] |  |  |  |  |  |  | 411 |  |  | 347 |  |  |  | 389 |  |  |  | 987 |  |  | Tumor volume [25]: 1914 mm**3; T/C [26]: 92%; Tumor volume [27]: 2270 mm**3; Weight change [28]: 3.9
3 | CCc1nc(N)nc(N)c1-c1ccc(NCc2ccc(C)cc2)c([N+](=O)[O-])c1 | 76 | 2.1 | 198 | 2.4 | 1581 | 20 |  | 2.4 | 1881 |  | 24 |  | 704 | 270 | 3 | 385 | 641 | 596 | 44 | 1099 | Tumor volume [29]: 180 mm**3; Tumor volume [30]: 426 mm**3; Tumor volume [24]: 514 mm**3
4 | CCc1nc(N)nc(N)c1-c1ccc(NCc2ccc(Cl)c(Cl)c2)c([N+](=O)[O-])c1 | 48 | 3.5 |  | 2.7 | 858 | <8 | 216 | 3 | 1173 |  | 16 | <8 | 385 | 256 | 3.6 | 216 | 395 | 498 | 36 | 851 | Weight change [31]: 2.9
5 | Cc1nc(N)nc(N)c1-c1ccc(Cl)c(Cl)c1 [METOPRINE] |  |  |  |  |  |  |  |  |  |  |  |  |  |  |  |  |  |  |  |  | Tumor volume [32]: Not measurable; Weight change [33]: 4.9; Tumor volume [34]: Not measurable; Survivors [35]: 0; Tumor volume [36]: Not measurable; Tumor volume [37]: Not measurable; Survivors [38]: 0; T/C [39]: < 8%; Survivors [40]: 0

Reference: ChEMBL document CHEMBL1124368 (J Med Chem, 1989)
